# Measured values from different studies.
# CA9: Carbonic anhydrase 9 (CA9, Homo sapiens, UniProt Q16790)
# SIRT5: NAD-dependent protein deacylase sirtuin-5, mitochondrial (SIRT5, Homo sapiens, UniProt Q9NXA8)
# PKN1: Serine/threonine-protein kinase N1 (PKN1, Homo sapiens, UniProt Q16512)
# PRSS1: Serine protease 1 (PRSS1, Bos taurus, UniProt P00760)
# MCL1: Induced myeloid leukemia cell differentiation protein Mcl-1 (MCL1, Homo sapiens, UniProt Q07820)
# HDAC9: Histone deacetylase 9 (HDAC9, Homo sapiens, UniProt Q9UKV0)
Compound,target,observed,mode,technique,time,pH,IC50
COc1ccc(C(=O)N2CCCC(C(=O)Nc3cc(S(N)(=O)=O)ccc3O)C2)c2ccccc12 (stereo not drawn),CA9,enzyme activity,inhibitor,,,,2.61 µM
Cc1cnc(-c2ccc(-c3ccc(NC(=O)Nc4c(F)cc(F)cc4F)cc3F)c3c2C(=O)NC3)[nH]1,"Tyrosine-protein kinase HCK (HCK, Homo sapiens, UniProt P08631)",enzyme activity,inhibitor,,,,0.0025 µM
NS(=O)(=O)c1ccc(NC2=NC(=O)C(CC(=O)Nc3ccc(Br)cc3)S2)cc1 (stereo not drawn),CA9,enzyme activity,inhibitor,,,,0.052 µM
CCOCc1nc(O)c(-c2nnc(Cc3ccc(Cl)cn3)o2)c(O)c1-c1c(OC)cccc1OC,"Beta-1 adrenergic receptor (ADRB1, Homo sapiens, UniProt P08588)",ligand displacement,,radioligand,,,> 30 µM
CC(NC(=O)c1ccccc1/N=C/c1c(O)ccc2ccccc12)c1ccccc1 (stereo not drawn),SIRT5,enzyme activity,inhibitor,HPLC,,,> 100 µM
NS(=O)(=O)c1ccc(NC(=O)COC(=O)c2c3c(nc4ccccc24)C(=Cc2ccco2)CCC3)cc1,CA9,enzyme activity,inhibitor,,,,0.096 µM
NS(=O)(=O)c1ccc(Nc2nc(OCC3CCCCC3)c3[nH]cnc3n2)cc1,PKN1,enzyme activity,inhibitor,,,,0.828 µM
COc1cc(NCC(=O)Nn2c(C)nc3ccc(Cl)cc3c2=O)cc(OC)c1OC,PRSS1,enzyme activity,inhibitor,,,,54.3 µM
O=C1NC(=O)C(c2cnc3ccccn23)=C1c1cn2c3c(cc(F)cc13)CN(C(=O)N1CCCCC1)CC2,PKN1,enzyme activity,inhibitor,,,,0.108 µM
Cc1ccc(S(=O)(=O)N=C2C=C(Sc3nnc[nH]3)C(=O)c3ccccc32)cc1,MCL1,ligand displacement,,FP,,,0.45 µM
CCc1ccc(/C=N/n2c(C)nc3ccc(C)cc3c2=O)s1,PRSS1,enzyme activity,inhibitor,,,,224 µM
Nc1ccc(-c2ccncc2)cc1NC(=O)N1CCCC1,HDAC9,enzyme activity,inhibitor,,,,> 33.3 µM
CC1Cc2c(-c3cn(C)nn3)cccc2N1Cc1ccoc1C(=O)Nc1ccc(S(N)(=O)=O)cc1 (stereo not drawn),CA9,enzyme activity,inhibitor,,,,0.0112 µM
CN1CCN(Cc2ccc(-c3cnc4[nH]cc(-c5ccc6[nH]ccc6c5)c4c3)cc2)CC1,PKN1,enzyme activity,inhibitor,,,,0.178 µM
CCCC[C@H](NC(=O)C1CN(C)C1)c1ncc(-c2cc3ccccc3nc2OC)[nH]1,HDAC9,enzyme activity,inhibitor,,,,> 30 µM
COc1ccc2c(Oc3ccc4c(C(=O)Nc5ccccc5N)cccc4c3)ccnc2c1,"Inward rectifier potassium channel 2 (KCNJ2, Homo sapiens, UniProt P63252)",ion current,inhibitor,,,,> 10 µM
O=C(Nc1ccncc1)c1cc2ccccc2o1,"Amine oxidase [flavin-containing] B (MAOB, Homo sapiens, UniProt P27338)",enzyme activity,inhibitor,fluorescence,,,6.9 µM
O=c1c(O)c(-c2ccc(O)c(O)c2)oc2cc(O)cc(O)c12,"Sulfotransferase 1A1 (SULT1A1, Homo sapiens, UniProt P50225)",enzyme activity,inhibitor,,,,0.529 µM
CC1Cc2cc(-c3cn(C)nn3)ccc2N1Cc1ccoc1C(=O)Nc1ccc(S(N)(=O)=O)cc1 (stereo not drawn),CA9,enzyme activity,inhibitor,,,,0.132 µM
Cc1c[nH]c2nc(Nc3ccc(N4CCN(C)CC4)c(F)c3)nc(-c3cccc(CC#N)c3)c12,PKN1,enzyme activity,inhibitor,,,,0.187 µM
CN1CCN(c2ccc(Nc3ncc4cc(C#N)c(=O)n(C5CCCC5)c4n3)cc2)CC1,"Ribosomal protein S6 kinase alpha-6 (RPS6KA6, Homo sapiens, UniProt Q9UK32)",enzyme activity,inhibitor,,,,0.101 µM
Cc1nc2ccc(Cl)cc2c(=O)n1NC(=O)CCl,PRSS1,enzyme activity,inhibitor,,,,97.9 µM
CC1(COc2ccc3c(c2)ncn3-c2ccc3cccc(N4CCC(N)CC4)c3n2)COC1,PKN1,enzyme activity,inhibitor,,,,0.022 µM
COc1ccc(C2=NN(C3CCCCCC3)C(=O)[C@@H]3CC=CC[C@H]23)cc1-c1ccc(C(N)=O)cc1 (relative stereo),"3',5'-cyclic-AMP phosphodiesterase 4C (PDE4C, Homo sapiens, UniProt Q08493)",enzyme activity,inhibitor,,,,0.501 µM
O=C(O)CCNC(=S)NCCCC[C@H](NS(=O)(=O)c1cccc(F)c1)C(=O)N[C@@H](Cc1c[nH]c2ccccc12)C(=O)NC1CCC1,SIRT5,enzyme activity,inhibitor,fluorescence,,,0.093 µM
Cc1nc2ccccc2c(=O)n1NC(=O)CSc1nc2ccccc2c(=O)n1-c1ccccc1,PRSS1,enzyme activity,inhibitor,,,,3.73 µM
CC(C)c1cc(CNc2nc(Nc3cc(C4CC4)[nH]n3)cc(N3CCN(C)CC3)n2)on1,PKN1,enzyme activity,inhibitor,,,,0.02 µM
Cc1cc(C(=O)N2CCN(Cc3nc(-c4ccc(Cl)cc4)no3)CC2)ccc1S(N)(=O)=O,CA9,enzyme activity,inhibitor,,,,0.081 µM
COc1cc2c(c(OC)c1OC)-c1c(cc3c(c1OC)OCO3)[C@H](OC(=O)c1ccccc1)[C@@](C)(O)[C@@H](C)C2,"Cytochrome P450 3A5 (CYP3A5, Homo sapiens, UniProt P20815)",enzyme activity,inhibitor,,15 min,pH 7.4,0.59 µM
COc1cc(/C=N/n2c(C)nc3ccc(C)cc3c2=O)ccc1OCc1ccccc1,PRSS1,enzyme activity,inhibitor,,,,108 µM
CN(C)Cc1ccc(N2CCN(C(=O)c3ccc(Cl)c(S(N)(=O)=O)c3)CC2)nc1,CA9,enzyme activity,inhibitor,,,,5.7 µM
O=C(NS(=O)(=O)c1ccc(COc2ccccc2)cc1)c1cccc(-c2cc(Cl)cc(Cl)c2)c1,MCL1,ligand displacement,,FP,,,5.1 µM
CCNC(=O)[C@H](CCCNC(=N)CCl)NC(=O)c1ccccc1,"Protein-arginine deiminase type-4 (PADI4, Homo sapiens, UniProt Q9UM07)",enzyme activity,inhibitor,,,,4.1 µM
NS(=O)(=O)c1ccc(NC2=NC(=O)/C(=C\c3ccc(C(=O)O)cc3)S2)cc1,CA9,enzyme activity,inhibitor,,,,0.122 µM
COC(=O)C1CCCCN1C(=O)c1cccc(NC(=O)CSc2ccc(S(N)(=O)=O)cc2)c1 (stereo not drawn),CA9,enzyme activity,inhibitor,,,,0.091 µM
C[C@@H](N)[C@H]1CC[C@H](C(=O)Nc2ccncc2)CC1,PKN1,enzyme activity,inhibitor,,,,0.743 µM
CC(C)C[C@H](NC(=O)[C@H]1O[C@@H]1C(=O)O)C(=O)NCCCCN=C(N)N,"Cathepsin L2 (CTSV, Homo sapiens, UniProt O60911)",enzyme activity,inhibitor,,,,0.00541 µM
O=C(c1ccc(Nc2nccc(-c3cc4ccccc4s3)n2)cc1)N1CCC(N2CCCC2)CC1,PKN1,enzyme activity,inhibitor,,,,0.049 µM
CC(C)c1nc(CN(C)C(=O)N[C@@H](CCN2CCOCC2)C(=O)N[C@H](CC[C@H](Cc2ccccc2)NC(=O)OCc2cncs2)Cc2ccccc2)cs1,"Solute carrier family 22 member 7 (SLC22A7, Homo sapiens, UniProt Q9Y694)",transporter uptake,inhibitor,,,,> 100 µM
